Assay results from ChEMBL document CHEMBL4706643 (J Med Chem, 2021).
Each block holds one compound with its values, some of them ahead of it.

Columns and labels:
[1] = Intrinsic clearance in rat liver microsomes at 1 uM preincubated for 5 mins followed by NADPH addition and measured upto 60 mins by LC-MS analysis; assay type: ADME, Microsome; conditions: time 65 min, read-out: CLH
[2] = Intrinsic clearance in mouse liver microsomes at 1 uM preincubated for 5 mins followed by NADPH addition and measured upto 60 mins by LC-MS analysis; assay type: ADME, Microsome; conditions: read-out: CLH
Method in brief: (§1)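 Human or mouse liver microsomes, final 1 mg/mL in 0.05 M phosphate buffer pH 7.4; compound final 1 μM, preincubated 37 °C 5 min, started with 1 mM NADPH; sampled at 0, 5, 15, 30, 60 min, methanol quench, −20 °C 1 h, centrifuged, supernatant by LC–MS.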

[3] = Intrinsic clearance in human liver microsomes at 1 uM preincubated for 5 mins followed by NADPH addition and measured upto 60 mins by LC-MS analysis; assay type: ADME, Microsome; conditions: read-out: CLH; method in brief: as §1
Hepatitis B virus = assay: Antiviral activity against HBV infected in human HepG2-NTCP cells assessed as reduction in HBeAg secretion cells inoculated with virus for 4 hrs at room temperature and 37 degree C for 24 hrs followed inoculum changed with PMM medium for every 2 days until day 5 post infection by ELISA; assay type: functional, organism-based

SMILES: CCOc1cccc(S[C@H]2C[C@@H](C)[C@H]([C@H]3C(=O)N[C@@H](CC)C(=O)N(C)CC(=O)N(C)[C@@H](CC(C)C)C(=O)N[C@@H](C(C)C)C(=O)N(C)[C@@H](CC(C)C)C(=O)N[C@@H](C)C(=O)N[C@H](C)C(=O)N(C)[C@@H](CC(C)C)C(=O)N(C)[C@@H](CC(C)C)C(=O)N(C)[C@@H](C(C)C)C(=O)N3C)O2)c1
- microsomal CLint at 1 µM [1]: 2.3 µL/min/mg
- microsomal CLint at 1 µM [2]: 4 µL/min/mg
- microsomal CLint at 1 µM [3]: 18.5 µL/min/mg
- IC50 (Hepatitis B virus): 181 nM

SMILES: CC[C@@H]1NC(=O)[C@H]([C@@H]2O[C@@H](Sc3cccc(OCc4ccc(F)cc4C)c3)C[C@H]2C)N(C)C(=O)[C@H](C(C)C)N(C)C(=O)[C@H](CC(C)C)N(C)C(=O)[C@H](CC(C)C)N(C)C(=O)[C@@H](C)NC(=O)[C@H](C)NC(=O)[C@H](CC(C)C)N(C)C(=O)[C@H](C(C)C)NC(=O)[C@H](CC(C)C)N(C)C(=O)CN(C)C1=O
- microsomal CLint at 1 µM [1]: 0.8 µL/min/mg
- microsomal CLint at 1 µM [2]: 7.1 µL/min/mg
- IC50 (Hepatitis B virus): 122 nM

SMILES: CC[C@@H]1NC(=O)[C@H]([C@@H]2O[C@H](Sc3cccc(OCc4ccccc4)c3)C[C@H]2C)N(C)C(=O)[C@H](C(C)C)N(C)C(=O)[C@H](CC(C)C)N(C)C(=O)[C@H](CC(C)C)N(C)C(=O)[C@@H](C)NC(=O)[C@H](C)NC(=O)[C@H](CC(C)C)N(C)C(=O)[C@H](C(C)C)NC(=O)[C@H](CC(C)C)N(C)C(=O)CN(C)C1=O
- microsomal CLint at 1 µM [1]: 3 µL/min/mg
- microsomal CLint at 1 µM [2]: 2.1 µL/min/mg
- microsomal CLint at 1 µM [3]: 7.7 µL/min/mg

SMILES: CC[C@@H]1NC(=O)[C@H]([C@@H]2O[C@@H](Sc3ccc(OC)cc3)C[C@H]2C)N(C)C(=O)[C@H](C(C)C)N(C)C(=O)[C@H](CC(C)C)N(C)C(=O)[C@H](CC(C)C)N(C)C(=O)[C@@H](C)NC(=O)[C@H](C)NC(=O)[C@H](CC(C)C)N(C)C(=O)[C@H](C(C)C)NC(=O)[C@H](CC(C)C)N(C)C(=O)CN(C)C1=O
- IC50 (Hepatitis B virus): 990 nM

SMILES: CC[C@@H]1NC(=O)[C@H]([C@@H]2O[C@@H](Sc3cccc(OCc4ccccn4)c3)C[C@H]2C)N(C)C(=O)[C@H](C(C)C)N(C)C(=O)[C@H](CC(C)C)N(C)C(=O)[C@H](CC(C)C)N(C)C(=O)[C@@H](C)NC(=O)[C@H](C)NC(=O)[C@H](CC(C)C)N(C)C(=O)[C@H](C(C)C)NC(=O)[C@H](CC(C)C)N(C)C(=O)CN(C)C1=O
- IC50 (Hepatitis B virus): 317 nM

SMILES: CC[C@@H]1NC(=O)[C@H]([C@@H]2O[C@@H](Sc3cccc(N(C)CC)c3)C[C@H]2C)N(C)C(=O)[C@H](C(C)C)N(C)C(=O)[C@H](CC(C)C)N(C)C(=O)[C@H](CC(C)C)N(C)C(=O)[C@@H](C)NC(=O)[C@H](C)NC(=O)[C@H](CC(C)C)N(C)C(=O)[C@H](C(C)C)NC(=O)[C@H](CC(C)C)N(C)C(=O)CN(C)C1=O
- IC50 (Hepatitis B virus): 206 nM

SMILES: CC[C@@H]1NC(=O)[C@H]([C@@H]2O[C@@H](Sc3nccc(C(F)(F)F)n3)C[C@H]2C)N(C)C(=O)[C@H](C(C)C)N(C)C(=O)[C@H](CC(C)C)N(C)C(=O)[C@H](CC(C)C)N(C)C(=O)[C@@H](C)NC(=O)[C@H](C)NC(=O)[C@H](CC(C)C)N(C)C(=O)[C@H](C(C)C)NC(=O)[C@H](CC(C)C)N(C)C(=O)CN(C)C1=O
- IC50 (Hepatitis B virus): 4960 nM

SMILES: CC[C@@H]1NC(=O)[C@H]([C@@H]2O[C@@H](Sc3cccc(OCC4CCOCC4)c3)C[C@H]2C)N(C)C(=O)[C@H](C(C)C)N(C)C(=O)[C@H](CC(C)C)N(C)C(=O)[C@H](CC(C)C)N(C)C(=O)[C@@H](C)NC(=O)[C@H](C)NC(=O)[C@H](CC(C)C)N(C)C(=O)[C@H](C(C)C)NC(=O)[C@H](CC(C)C)N(C)C(=O)CN(C)C1=O
- IC50 (Hepatitis B virus): 249 nM

SMILES: CC[C@@H]1NC(=O)[C@H]([C@@H]2O[C@@H](Sc3cccc(OCc4ccncc4)c3)C[C@H]2C)N(C)C(=O)[C@H](C(C)C)N(C)C(=O)[C@H](CC(C)C)N(C)C(=O)[C@H](CC(C)C)N(C)C(=O)[C@@H](C)NC(=O)[C@H](C)NC(=O)[C@H](CC(C)C)N(C)C(=O)[C@H](C(C)C)NC(=O)[C@H](CC(C)C)N(C)C(=O)CN(C)C1=O
- IC50 (Hepatitis B virus): 382 nM

SMILES: CCCOc1cccc(S[C@H]2C[C@@H](C)[C@H]([C@H]3C(=O)N[C@@H](CC)C(=O)N(C)CC(=O)N(C)[C@@H](CC(C)C)C(=O)N[C@@H](C(C)C)C(=O)N(C)[C@@H](CC(C)C)C(=O)N[C@@H](C)C(=O)N[C@H](C)C(=O)N(C)[C@@H](CC(C)C)C(=O)N(C)[C@@H](CC(C)C)C(=O)N(C)[C@@H](C(C)C)C(=O)N3C)O2)c1
- IC50 (Hepatitis B virus): 223 nM

SMILES: CC[C@@H]1NC(=O)[C@H]([C@@H]2O[C@@H](Sc3ccc(Cl)c(OCc4ccccc4)c3)C[C@H]2C)N(C)C(=O)[C@H](C(C)C)N(C)C(=O)[C@H](CC(C)C)N(C)C(=O)[C@H](CC(C)C)N(C)C(=O)[C@@H](C)NC(=O)[C@H](C)NC(=O)[C@H](CC(C)C)N(C)C(=O)[C@H](C(C)C)NC(=O)[C@H](CC(C)C)N(C)C(=O)CN(C)C1=O
- IC50 (Hepatitis B virus): 215 nM

SMILES: CC[C@@H]1NC(=O)[C@H]([C@@H]2O[C@@H](Sc3cccc(O)c3)C[C@H]2C)N(C)C(=O)[C@H](C(C)C)N(C)C(=O)[C@H](CC(C)C)N(C)C(=O)[C@H](CC(C)C)N(C)C(=O)[C@@H](C)NC(=O)[C@H](C)NC(=O)[C@H](CC(C)C)N(C)C(=O)[C@H](C(C)C)NC(=O)[C@H](CC(C)C)N(C)C(=O)CN(C)C1=O
- IC50 (Hepatitis B virus): 1650 nM

SMILES: C/C=C/C[C@@H](C)[C@@H](O)[C@H]1C(=O)N[C@@H](CC)C(=O)N(C)CC(=O)N(C)[C@@H](CC(C)C)C(=O)N[C@@H](C(C)C)C(=O)N(C)[C@@H](CC(C)C)C(=O)N[C@@H](C)C(=O)N[C@H](C)C(=O)N(C)[C@@H](CC(C)C)C(=O)N(C)[C@@H](CC(C)C)C(=O)N(C)[C@@H](C(C)C)C(=O)N1C [CYCLOSPORINE]
- IC50 (Hepatitis B virus): 5780 nM

Results, then the compound that gave them:

- microsomal CLint at 1 µM [1]: 2 µL/min/mg
- microsomal CLint at 1 µM [2]: 0.3 µL/min/mg
- microsomal CLint at 1 µM [3]: 7.7 µL/min/mg
- IC50 (Hepatitis B virus): 206 nM
SMILES: CC[C@@H]1NC(=O)[C@H]([C@@H]2O[C@@H](Sc3cccc(OCc4ccc(F)cc4)c3)C[C@H]2C)N(C)C(=O)[C@H](C(C)C)N(C)C(=O)[C@H](CC(C)C)N(C)C(=O)[C@H](CC(C)C)N(C)C(=O)[C@@H](C)NC(=O)[C@H](C)NC(=O)[C@H](CC(C)C)N(C)C(=O)[C@H](C(C)C)NC(=O)[C@H](CC(C)C)N(C)C(=O)CN(C)C1=O

- IC50 (Hepatitis B virus): > 10000 nM
SMILES: CC[C@@H]1NC(=O)[C@H]([C@@H]2OCC[C@H]2C)N(C)C(=O)[C@H](C(C)C)N(C)C(=O)[C@H](CC(C)C)N(C)C(=O)[C@H](CC(C)C)N(C)C(=O)[C@@H](C)NC(=O)[C@H](C)NC(=O)[C@H](CC(C)C)N(C)C(=O)[C@H](C(C)C)NC(=O)[C@H](CC(C)C)N(C)C(=O)CN(C)C1=O

- IC50 (Hepatitis B virus): 1700 nM
SMILES: CC[C@@H]1NC(=O)[C@H]([C@@H]2O[C@H](Sc3ccc(OC)cc3)C[C@H]2C)N(C)C(=O)[C@H](C(C)C)N(C)C(=O)[C@H](CC(C)C)N(C)C(=O)[C@H](CC(C)C)N(C)C(=O)[C@@H](C)NC(=O)[C@H](C)NC(=O)[C@H](CC(C)C)N(C)C(=O)[C@H](C(C)C)NC(=O)[C@H](CC(C)C)N(C)C(=O)CN(C)C1=O

- IC50 (Hepatitis B virus): > 10000 nM
SMILES: C=C(C)C1C[C@@H](C)[C@H]([C@H]2C(=O)N[C@@H](CC)C(=O)N(C)CC(=O)N(C)[C@@H](CC(C)C)C(=O)N[C@@H](C(C)C)C(=O)N(C)[C@@H](CC(C)C)C(=O)N[C@@H](C)C(=O)N[C@H](C)C(=O)N(C)[C@@H](CC(C)C)C(=O)N(C)[C@@H](CC(C)C)C(=O)N(C)[C@@H](C(C)C)C(=O)N2C)O1 (stereo not given in full)

- IC50 (Hepatitis B virus): 2170 nM
SMILES: CC[C@@H]1NC(=O)[C@H]([C@@H]2O[C@@H](Sc3c(OC)cccc3OC)C[C@H]2C)N(C)C(=O)[C@H](C(C)C)N(C)C(=O)[C@H](CC(C)C)N(C)C(=O)[C@H](CC(C)C)N(C)C(=O)[C@@H](C)NC(=O)[C@H](C)NC(=O)[C@H](CC(C)C)N(C)C(=O)[C@H](C(C)C)NC(=O)[C@H](CC(C)C)N(C)C(=O)CN(C)C1=O

- IC50 (Hepatitis B virus): 681 nM
SMILES: CC[C@@H]1NC(=O)[C@H]([C@@H]2O[C@H](Oc3cccc(OCc4ccccc4)c3)C[C@H]2C)N(C)C(=O)[C@H](C(C)C)N(C)C(=O)[C@H](CC(C)C)N(C)C(=O)[C@H](CC(C)C)N(C)C(=O)[C@@H](C)NC(=O)[C@H](C)NC(=O)[C@H](CC(C)C)N(C)C(=O)[C@H](C(C)C)NC(=O)[C@H](CC(C)C)N(C)C(=O)CN(C)C1=O

- IC50 (Hepatitis B virus): 172 nM
SMILES: CC[C@@H]1NC(=O)[C@H]([C@@H]2O[C@@H](Sc3cccc(OC(C)c4ccccc4)c3)C[C@H]2C)N(C)C(=O)[C@H](C(C)C)N(C)C(=O)[C@H](CC(C)C)N(C)C(=O)[C@H](CC(C)C)N(C)C(=O)[C@@H](C)NC(=O)[C@H](C)NC(=O)[C@H](CC(C)C)N(C)C(=O)[C@H](C(C)C)NC(=O)[C@H](CC(C)C)N(C)C(=O)CN(C)C1=O (stereo not given in full)

- IC50 (Hepatitis B virus): 354 nM
SMILES: CC[C@@H]1NC(=O)[C@H]([C@@H]2O[C@@H](Sc3cccc(OCCc4ccccc4)c3)C[C@H]2C)N(C)C(=O)[C@H](C(C)C)N(C)C(=O)[C@H](CC(C)C)N(C)C(=O)[C@H](CC(C)C)N(C)C(=O)[C@@H](C)NC(=O)[C@H](C)NC(=O)[C@H](CC(C)C)N(C)C(=O)[C@H](C(C)C)NC(=O)[C@H](CC(C)C)N(C)C(=O)CN(C)C1=O

- IC50 (Hepatitis B virus): 365 nM
SMILES: CC[C@@H]1NC(=O)[C@H]([C@@H]2O[C@@H](Sc3cccc(OCC4CC4)c3)C[C@H]2C)N(C)C(=O)[C@H](C(C)C)N(C)C(=O)[C@H](CC(C)C)N(C)C(=O)[C@H](CC(C)C)N(C)C(=O)[C@@H](C)NC(=O)[C@H](C)NC(=O)[C@H](CC(C)C)N(C)C(=O)[C@H](C(C)C)NC(=O)[C@H](CC(C)C)N(C)C(=O)CN(C)C1=O

- microsomal CLint at 1 µM [2]: 2.2 µL/min/mg
- microsomal CLint at 1 µM [3]: 4.2 µL/min/mg
- IC50 (Hepatitis B virus): 116 nM
SMILES: CC[C@@H]1NC(=O)[C@H]([C@@H]2O[C@@H](Sc3cc(Cl)cc(OC)c3)C[C@H]2C)N(C)C(=O)[C@H](C(C)C)N(C)C(=O)[C@H](CC(C)C)N(C)C(=O)[C@H](CC(C)C)N(C)C(=O)[C@@H](C)NC(=O)[C@H](C)NC(=O)[C@H](CC(C)C)N(C)C(=O)[C@H](C(C)C)NC(=O)[C@H](CC(C)C)N(C)C(=O)CN(C)C1=O
